According to ChEMBL document CHEMBL1128415 (J Med Chem, 1995):
“And” between values parts separate entries of the source, which are not always exact repeats. Equal values may be shown once.

Columns and labels:
[1] = target: T1, Angiotensin II receptor (AT-1) type-1 (Rattus norvegicus, UniProt P29089+P25095); experiment: Specific binding inhibition of [125I]AII to Angiotensin II receptor, type 1 in rat liver membrane; assay type: cell membranes
T1 sequence (P29089 whole entry): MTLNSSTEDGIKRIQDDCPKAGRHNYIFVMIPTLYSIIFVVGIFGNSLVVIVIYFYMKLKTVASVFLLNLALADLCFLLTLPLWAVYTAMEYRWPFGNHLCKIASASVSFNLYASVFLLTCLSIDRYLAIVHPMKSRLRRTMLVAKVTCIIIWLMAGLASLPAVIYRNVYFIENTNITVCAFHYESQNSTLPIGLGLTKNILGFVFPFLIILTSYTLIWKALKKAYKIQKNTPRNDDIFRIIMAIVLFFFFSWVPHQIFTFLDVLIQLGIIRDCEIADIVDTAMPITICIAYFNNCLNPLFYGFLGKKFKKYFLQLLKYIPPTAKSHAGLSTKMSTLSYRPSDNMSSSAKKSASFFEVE
T1 sequence (P25095 whole entry): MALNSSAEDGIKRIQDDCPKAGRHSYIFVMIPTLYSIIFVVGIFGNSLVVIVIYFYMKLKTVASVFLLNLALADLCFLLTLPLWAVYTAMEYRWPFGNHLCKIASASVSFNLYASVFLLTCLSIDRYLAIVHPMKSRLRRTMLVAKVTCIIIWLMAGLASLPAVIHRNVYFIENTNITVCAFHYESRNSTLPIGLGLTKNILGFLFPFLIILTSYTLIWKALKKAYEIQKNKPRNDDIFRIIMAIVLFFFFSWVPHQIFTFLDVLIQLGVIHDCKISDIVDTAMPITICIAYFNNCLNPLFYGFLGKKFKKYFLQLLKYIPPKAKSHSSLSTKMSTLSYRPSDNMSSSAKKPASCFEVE

[2] = target: T2, Angiotensin II receptor (AT-1) type-1 (Rattus norvegicus) (UniProt P29089+P25095); experiment: Inhibition of pressor response induced by infusion of angiotensin II in rats, administered perorally; assay type: functional
Summary of the method: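 Sprague-Dawley rats (n = 18-28) dosed by gastric tube in groups; vehicle water or water with 2 equiv NaOH; controls given water. At 50 min rats anaesthetised, pithed, ventilated, with carotid and jugular catheters. At 1 h post-dose AII 0.75 μg/kg iv given.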

[3] = target: T2, Angiotensin II receptor (AT-1) type-1 (Rattus norvegicus); experiment: Inhibition of pressor response induced by infusion of AII in rats when dose is administered intravenously; assay type: functional
Summary of the method: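 Normotensive Sprague-Dawley pithed rats (n = 4), BP recorded by carotid catheter. AII 0.75 μg/kg injected via jugular vein; three control responses taken. Each later AII challenge followed, by 5 min, an iv injection of antagonist at increasing doses, in water or water with 2 equiv NaOH.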

SMILES	IC50 [1]	ID50 [2]	ID50 [3]
CCCCc1nc(SC)c(CO)n1Cc1ccc(-c2ccccc2S(=O)(=O)NC(=O)NCCC)cc1	4500 pM	> 10 mg/kg	0.21 mg/kg
CCCCc1nc([S+](C)[O-])c(C(=O)O)n1Cc1ccc(-c2ccccc2S(=O)(=O)NC(=O)NCCC)cc1 (stereo not given)	3100 pM	> 10 mg/kg	0.14 mg/kg
CCCNC(=O)NS(=O)(=O)c1ccccc1-c1ccc(Cn2c(CC)nc(SC)c2C(=O)O)cc1	1300 pM	–	–
CCCCc1nc(SCCCCOC(C)=O)c(C(=O)O)n1Cc1ccc(-c2ccccc2S(=O)(=O)NC(=O)NCCC)cc1	300 pM	> 10 mg/kg	0.6 mg/kg
CCCCc1nc(SC)c(C(=O)O)n1Cc1ccc(-c2ccccc2S(=O)(=O)NC(=O)NCCC)cc1	300 pM	0.7 mg/kg and 0.4 mg/kg	0.11 mg/kg and 0.13 mg/kg
CCCCc1nc(S(C)(=O)=O)c(C(=O)O)n1Cc1ccc(-c2ccccc2S(=O)(=O)NC(=O)NCCC)cc1	3200 pM	> 10 mg/kg	0.06 mg/kg
CCCCc1nc(SC)c(C(=O)O)n1Cc1ccc(-c2ccccc2S(=O)(=O)NS(=O)(=O)C(F)(F)F)cc1	800 pM	–	1.45 mg/kg
CCCCc1nc(SC)c(C(=O)O)n1Cc1ccc(-c2ccccc2S(=O)(=O)NC(=O)OC)cc1	900 pM	1.54 mg/kg	0.1 mg/kg
CCCCc1nc(SC)c(C(=O)O)n1Cc1ccc(-c2ccccc2S(=O)(=O)NC(=O)N(CC)CC)cc1	4700 pM	–	–
CCCCc1nc(Sc2ccccc2)c(C(=O)O)n1Cc1ccc(-c2ccccc2S(=O)(=O)NC(=O)NCCC)cc1	300 pM	> 10 mg/kg	0.67 mg/kg
CCCCc1nc(SC)c(C(=O)O)n1Cc1ccc(-c2ccccc2S(=O)(=O)NC(=O)OCC=C(C)C)cc1	1800 pM	–	–
CCCCc1nc(SC)c(C(=O)NCC(=O)O)n1Cc1ccc(-c2ccccc2S(=O)(=O)NC(=O)NCCC)cc1	1500 pM	3.55 mg/kg	0.06 mg/kg
CCCCc1nc(SC)c(C(=O)OC(C)(C)C)n1Cc1ccc(-c2ccccc2S(=O)(=O)NC(=O)NCCC)cc1	600 pM	–	0.1 mg/kg
CCCCc1nc(SC)c(C(N)=O)n1Cc1ccc(-c2ccccc2S(=O)(=O)NC(=O)NCCC)cc1	1000 pM	2.83 mg/kg	0.06 mg/kg
CCCCc1nc(SC)c(C(=O)NC(C)=O)n1Cc1ccc(-c2ccccc2S(=O)(=O)NC(=O)NCCC)cc1	1700 pM	3.01 mg/kg	0.09 mg/kg
CCCCOC(=O)NS(=O)(=O)c1ccccc1-c1ccc(Cn2c(CCCC)nc(SC)c2C(=O)O)cc1	100 pM	0.6 mg/kg	0.1 mg/kg
CCCCc1nc(SCC(F)(F)C(F)(F)CO)c(C(=O)O)n1Cc1ccc(-c2ccccc2S(=O)(=O)NC(=O)NCCC)cc1	300 pM	5.3 mg/kg	0.83 mg/kg
CCCCNC(=O)NS(=O)(=O)c1ccccc1-c1ccc(Cn2c(CCCC)nc(SC)c2C(=O)O)cc1	–	0.21 mg/kg	0.09 mg/kg
CCCCc1nc(SC)c(C(=O)O)n1Cc1ccc(-c2ccccc2S(=O)(=O)NC(=O)OCC(C)C)cc1	200 pM	0.43 mg/kg	0.15 mg/kg
CCCCc1nc(Cl)c(C(=O)O)n1Cc1ccc(-c2ccccc2S(=O)(=O)NC(=O)NCCC)cc1	1000 pM	3.1 mg/kg	0.16 mg/kg
CCCCc1nc(SC)c(C(=O)NC(C(=O)O)C(C)CC)n1Cc1ccc(-c2ccccc2S(=O)(=O)NC(=O)NCCC)cc1 (stereo not given)	300 pM	2.11 mg/kg	0.37 mg/kg
CCCCc1nc(SC)cn1Cc1ccc(-c2ccccc2S(=O)(=O)NC(=O)NCCC)cc1	2600 pM	> 10 mg/kg	0.7 mg/kg
CCCCc1nc(SCCCO)c(C(=O)O)n1Cc1ccc(-c2ccccc2S(=O)(=O)NC(=O)NCCC)cc1	200 pM	5.74 mg/kg	0.11 mg/kg

SMILES	IC50 [1]	ID50 [2]	ID50 [3]
CCCCc1nc(SC(F)(F)F)c(C(=O)O)n1Cc1ccc(-c2ccccc2S(=O)(=O)NC(=O)NCCC)cc1	800 pM	1.28 mg/kg	0.11 mg/kg
CCCCc1nc(SC)c(C(=O)O)n1Cc1ccc(-c2ccccc2S(=O)(=O)NC(=O)NCC)cc1	–	1.12 mg/kg	0.17 mg/kg
CCCCc1nc(SC)c(C(=O)O)n1Cc1ccc(-c2ccccc2S(=O)(=O)NC(C)=O)cc1	1000 pM	2.02 mg/kg	0.13 mg/kg
CCCCc1nc(C(=O)O)c(SC)n1Cc1ccc(-c2ccccc2S(=O)(=O)NC(=O)NCCC)cc1	103000 pM	–	–
CCCCc1nc(SC)c(C(=O)NCC(=O)OC)n1Cc1ccc(-c2ccccc2S(=O)(=O)NC(=O)NCCC)cc1	800 pM	2.4 mg/kg	0.05 mg/kg
CCCCc1nc(Sc2cccs2)c(C(=O)O)n1Cc1ccc(-c2ccccc2S(=O)(=O)NC(=O)NCCC)cc1	200 pM	–	2.01 mg/kg
CCCCc1nc(SC)c(C(=O)OCC)n1Cc1ccc(-c2ccccc2S(=O)(=O)N(C)C(=O)NCCC)cc1	78000 pM	–	–
CCCCc1nc(SC)c(C(=O)OCC)n1Cc1ccc(-c2ccccc2S(=O)(=O)NC(=O)NCCC)cc1	400 pM	1.13 mg/kg	0.08 mg/kg
CCCCc1nc(SCC(F)(F)F)c(C(=O)O)n1Cc1ccc(-c2ccccc2S(=O)(=O)NC(=O)NCCC)cc1	600 pM	2.28 mg/kg	0.8 mg/kg
CCCCc1nc(SC)c(C(=O)O)n1Cc1ccc(-c2ccccc2S(=O)(=O)NC(=O)c2ccccc2)cc1	90 pM	–	0.4 mg/kg
CCCNC(=O)NS(=O)(=O)c1ccccc1-c1ccc(Cn2c(C)nc(SC)c2C(=O)O)cc1	15000 pM	–	–
CCCCc1nc(SC(F)F)c(C(=O)O)n1Cc1ccc(-c2ccccc2S(=O)(=O)NC(=O)NCCC)cc1	500 pM	0.73 mg/kg	0.07 mg/kg
CCCCc1nc(SC)c(C(=O)O)n1Cc1ccc(-c2ccccc2S(=O)(=O)NC(=O)Cc2ccccc2)cc1	80 pM	1.75 mg/kg	0.44 mg/kg
C=CCNC(=O)NS(=O)(=O)c1ccccc1-c1ccc(Cn2c(CCCC)nc(SC)c2C(=O)O)cc1	1100 pM	0.57 mg/kg	0.11 mg/kg
CCCCc1nc(SCSC)c(C(=O)O)n1Cc1ccc(-c2ccccc2S(=O)(=O)NC(=O)NCCC)cc1	200 pM	2.75 mg/kg	–
CCCCc1nc(SC)c(C(=O)O)n1Cc1ccc(-c2ccccc2S(=O)(=O)NC(=O)NC)cc1	–	4.94 mg/kg	0.27 mg/kg
CCCNC(=O)NS(=O)(=O)c1ccccc1-c1ccc(Cn2c(CCC)nc(SC)c2C(=O)O)cc1	200 pM	–	–
CCCCc1nc(SC)c(C(=O)O)n1Cc1ccc(-c2ccccc2C(=O)NC(=O)NCCC)cc1	114000 pM	–	–
CCCCc1nc(SC)c(C(=O)O)n1Cc1ccc(-c2ccccc2S(=O)(=O)/N=C(/S)NCCC)cc1	2100 pM	–	1.15 mg/kg
CCCCc1nc(SC)c(C(=O)O)n1Cc1ccc(-c2ccccc2S(=O)(=O)NC(=O)NCc2cccnc2)cc1	900 pM	–	–
CCCNC(=O)NS(=O)(=O)c1ccccc1-c1ccc(Cn2c(C3CC3)nc(SC)c2C(=O)O)cc1	7700 pM	–	–
CCCCc1nc(SC)c(C(=O)NS(=O)(=O)c2ccccc2)n1Cc1ccc(-c2ccccc2S(=O)(=O)NC(=O)NCCC)cc1	800 pM	–	1.15 mg/kg
